Key:
[1] = Half life in fasted healthy human at 400 mg administered as single dose suspension; type: ADME, organism-based; settings: in vivo
Procedure, shortened: (§1)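 Single oral suspension dose in fasting healthy volunteers, alone, with 12 oz ginger ale, after esomeprazole 40 mg once each morning days −2 to 1, or both; four-way crossover, 7–10-day washout. EDTA plasma 0–168 h. LC-MS/MS (LLOQ 5.00 ng/ml). t1/2 = ln(2)/K from terminal log-linear regression; Tmax median.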

[2] = Cmax in fasted healthy human plasma at 200 mg QID, po administered as suspension for 7 days; type: ADME, organism-based; set-up: dose 200 mg, route oral
Procedure, shortened: (§2)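 Twelve healthy subjects took oral suspension for 7 days as 400 mg BID or 200 mg QID, either fasting or with a Boost-type nutritional supplement, in a crossover with 14–21 day washouts. Nonfat snacks of 800 cal/day or less were allowed. Plasma was sampled 0–168 h after the day-7 morning dose only and analysed by LC-MS/MS. AUC is AUC_τ, normalized to dose.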

[3] = AUC in fasted healthy human at 400 mg administered as single dose suspension; type: ADME, organism-based; settings: plasma
[4] = Apparent volume of distribution in fasted healthy human at 400 mg administered as single dose suspension; type: ADME, organism-based; settings: in vivo, read-out: Vc/F
[5] = Apparent volume of distribution in fasted healthy human at 400 mg administered as single dose suspension coadministered with acidic carbonated beverage; type: ADME, organism-based; settings: in vivo, read-out: Vc/F
Procedure, shortened: (§3)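 This was a four-way crossover in 12 healthy subjects with 7–10 day washouts. Each took one fasting 400 mg oral suspension dose, with 12 oz ginger ale and/or esomeprazole 40 mg once each morning on days −2 to 1, with dosing on day 1. Plasma was sampled 0–168 h and measured by LC-MS/MS (LLOQ 5.00 ng/ml). Analysis was noncompartmental, with CL/F = dose/AUC_I and V/F = (CL/F)/K.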

[6] = Tmax in fasted healthy human at 400 mg administered as single dose suspension coadministered with acidic carbonated beverage; type: ADME, organism-based; settings: in vivo; procedure, shortened: as §1
[7] = test system: Homo sapiens; assay: Toxicity in healthy human assessed as adverse events at 400 mg BID, po administered as suspension for 7 days coadministered with nutritional supplement; type: organism-based; settings: in vivo, 168 h
Procedure, shortened: (§4)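 Healthy volunteers monitored for adverse events, vital signs, clinical laboratory values and 12-lead ECG. Adverse events tabulated by body system or organ class and severity and summarized by treatment across the crossover regimens.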

[8] = Apparent volume of distribution in fasted healthy human at 400 mg administered as single dose suspension 5 mins before consumption of high fat meal; type: ADME, organism-based; settings: in vivo, read-out: Vc/F
Procedure, shortened: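 In a crossover of 12 healthy subjects, each took a single 400 mg oral suspension dose 5 min before, midway through (about 10 min into a 20-min meal), or 20 min after a high-fat meal of about 50 g fat. Plasma was drawn 0–168 h and measured by LC-MS/MS. Parameters are noncompartmental, with AUC to the last measurable time.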

[9] = test system: Homo sapiens; assay: Toxicity in healthy human assessed as asthenia at 400 mg BID, po administered as suspension for 7 days; type: organism-based; settings: in vivo, 168 h; procedure, shortened: as §4
[10] = Tmax in fasted healthy human at 400 mg administered as single dose suspension; type: ADME, organism-based; settings: in vivo; procedure, shortened: as §1
[11] = Tmax in fasted healthy human at 400 mg BID, po administered as suspension for 7 days; type: ADME, organism-based; settings: in vivo
Procedure, shortened: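 Healthy volunteers given oral suspension (40 mg/ml) for 7 days, fasted or with nutritional supplement (Boost); four-way crossover, 14–21-day washout, nonfat snacks ≤800 cal/day allowed. On day 7 only the morning dose was given; plasma sampled predose to 168 h after it. LC-MS/MS (LLOQ 5.00 ng/ml). t1/2 = ln(2)/K from log-linear terminal slope; Tmax as median.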

[12] = test system: Homo sapiens; assay: Toxicity in healthy human assessed as headache at 400 mg BID, po administered as suspension for 7 days coadministered with nutritional supplement; type: organism-based; settings: in vivo, 168 h
Procedure, shortened: (§5)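 Healthy volunteers (n = 12) took oral posaconazole suspension (40 mg/ml) for 7 days in a four-way randomized crossover with a 14- to 21-day washout. Subjects stayed fasted throughout, with nonfat snacks up to 800 cal/day allowed. Where given, Boost was taken with each dose. Safety covered adverse events, vital signs, clinical labs and 12-lead ECG, with AEs tabulated by body system and severity per treatment.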

[13] = Apparent total body clearance in fasted healthy human at 400 mg administered as single dose suspension coadministered with acidic carbonated beverage; type: ADME, organism-based; settings: in vivo; procedure, shortened: as §3
[14] = Cmax in fasted healthy human plasma at 400 mg administered as single dose suspension coadministered with acidic carbonated beverage and proton pump inhibitor; type: ADME, organism-based; set-up: dose 400 mg; procedure, shortened: as §3
[15] = test system: Homo sapiens; assay: AUC in fasted healthy human at 200 mg QID, po administered as suspension for 7 days; type: ADME, organism-based, Plasma; settings: in vivo, 168 h; procedure, shortened: as §2
[16] = AUC in healthy human at 400 mg administered as single dose suspension coadministered with nutritional supplement and 10 mg metoclopramide; type: ADME, organism-based; settings: plasma
Procedure, shortened: (§6)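 A three-way crossover in 13 healthy subjects gave one 400 mg oral suspension dose with a nutritional supplement, either alone, with metoclopramide 10 mg orally three times daily on the day before and the day of dosing, or with a single 4 mg dose of loperamide. Plasma was taken 0–168 h for LC-MS/MS. Analysis was noncompartmental.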

[17] = Apparent total body clearance in healthy human at 400 mg administered as single dose suspension coadministered with nutritional supplement; type: ADME, organism-based; settings: in vivo; procedure, shortened: as §6
[18] = test system: Homo sapiens; assay: Toxicity in healthy human assessed as adverse events at 400 mg BID, po administered as suspension for 7 days; type: organism-based; settings: in vivo, 168 h; procedure, shortened: as §4
[19] = Cmax in fasted healthy human plasma at 400 mg administered as single dose suspension; type: ADME, organism-based; set-up: dose 400 mg
[20] = AUC in fasted healthy human at 400 mg administered as single dose suspension coadministered with acidic carbonated beverage and proton pump inhibitor; type: ADME, organism-based; settings: plasma; procedure, shortened: as §3
[21] = Tmax in healthy human at 400 mg administered as single dose suspension coadministered with nutritional supplement and 10 mg metoclopramide; type: ADME, organism-based; settings: in vivo
Procedure, shortened: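 Single oral suspension dose with nutritional supplement, alone or with metoclopramide 10 mg orally three times daily on the day before and the day of dosing; three-way crossover, 7–10-day washout. EDTA plasma predose to 168 h, LC-MS/MS (LLOQ 5.00 ng/ml). t1/2 = ln(2)/K from terminal slope; Tmax median.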

[22] = test system: Homo sapiens; assay: Toxicity in healthy human assessed as dizziness at 400 mg BID, po administered as suspension for 7 days coadministered with nutritional supplement; type: organism-based; settings: in vivo, 168 h; procedure, shortened: as §5
[23] = test system: Homo sapiens; assay: AUC in fasted healthy human at 400 mg BID, po administered as suspension for 7 days; type: ADME, organism-based, Plasma; settings: in vivo, 168 h; procedure, shortened: as §2
[24] = test system: Homo sapiens; assay: Toxicity in healthy human assessed as nausea at 400 mg administered as single dose suspension coadministered with nutritional supplement and 4 mg loperamide as two 2 mg tablets; type: organism-based; settings: in vivo
Procedure, shortened: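 Three-way randomized crossover in 13 healthy volunteers with a 7- to 10-day washout. Each period was one 400-mg oral posaconazole suspension dose with a nutritional supplement. Metoclopramide 10 mg was given orally three times daily on the day before and the day of dosing; loperamide was a single 4 mg. Safety was assessed from adverse events, tabulated by body system and severity per treatment.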

[25] = Tmax in fasted healthy human at 400 mg administered as single dose suspension after 20 mins after consumption of high fat meal; type: ADME, organism-based; settings: in vivo
Procedure, shortened: (§7)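 Single oral suspension dose in healthy volunteers while fasting, 5 min before, midway through (about 10 min into a 20-min meal), or 20 min after a high-fat meal (approx 50 g fat); four-way crossover, 7–10-day washout. Plasma 0–168 h by LC-MS/MS (LLOQ 5.00 ng/ml). t1/2 = ln(2)/K; Tmax median.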

[26] = Tmax in fasted healthy human at 400 mg administered as single dose suspension 5 mins before consumption of high fat meal; type: ADME, organism-based; settings: in vivo; procedure, shortened: as §7

Compound: CC[C@@H]([C@H](C)O)n1ncn(-c2ccc(N3CCN(c4ccc(OC[C@@H]5CO[C@@](Cn6cncn6)(c6ccc(F)cc6F)C5)cc4)CC3)cc2)c1=O [POSACONAZOLE]
- half-life [1]: 24.5 h
- Cmax [2]: 2300 ng/mL
- AUC [3]: 4280 ng·h/mL
- Vd/F [4]: 3330 L
- Vd/F [5]: 1840 L
- Tmax [6]: 4 h
- Activity [7]: 75%
- Vd/F [8]: 1900 L
- Activity [9]: 25%
- Tmax [10]: 5 h
- Tmax [11]: 6 h
- Activity [12]: 25%
- CL/F [13]: 870 mL/min
- Cmax [14]: 93.3 ng/mL
- AUC [15]: 132000 ng·h/mL
- AUC [16]: 7390 ng·h/mL
- CL/F [17]: 823 mL/min
- Activity [18]: 75%
- Cmax [19]: 181 ng/mL
- AUC [20]: 4180 ng·h/mL
- Tmax [21]: 5 h
- Activity [22]: 33%
- AUC [23]: 52300 ng·h/mL
- Activity [24]: 23%
- Tmax [25]: 6 h
- Tmax [26]: 7 h
